One data set has as its system Mus musculus. As to the kind of experiment: Inhibition of apomorphine induced climbing in mice following p.o. administration. Format: functional. As to conditions: po. The gist of the method:
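Mice in two to three groups of 10 got the drug orally as a gum arabic suspension, then apomorphine 1 mg/kg s.c. 60 min later. Each mouse was caged in wire mesh and watched for 3 min from 20 min after apomorphine for wall-climbing, judged against a control group. ED50 (mg/kg) came from regression analysis.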

The next data set deals with Canis familiaris. As to the kind of experiment: Inhibition of apomorphine induced emesis in dogs following p.o. administration. Format: functional. As to conditions: Canis lupus familiaris, po. The gist of the method: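 Dogs were fasted and dosed 1 h before apomorphine 0.1 mg/kg s.c. Vomits within 30 min were counted and compared with the same dog's count 2 weeks earlier. ED50 was found by the up-and-down method.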

Data set [1] in a line: Toxicity in mice following p.o. administration. Format: organism-based. As to conditions: mouse, in vivo, po. In outline:
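Groups of 10 mice received the drug orally. Deaths were scored on day 7 after dosing, and LD50 (mg/kg) was obtained by graphical interpolation.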

Take `CCN1CCCC1CNC(=O)c1cc(NS(=O)(=O)NC)c(C)cc1OC` (stereo unspecified): the ED50 (as a rule, the dose at which the effect has come halfway, by size or by number of responders) was more than 50 mg/kg in the data set with Mus musculus and more than 1 mg/kg in the data set with Canis familiaris. For the same compound, the LD50 (commonly the dose at which mortality reaches 50%) in data set [1] is more than 1000 mg/kg.

Take `CCN1CCCC1CNC(=O)c1cc(NS(C)(=O)=O)c(C)cc1OC` (stereo unspecified): the ED50 is 35.6 mg/kg with Mus musculus and 1 mg/kg in the data set with Canis familiaris. In addition, the LD50 in data set [1] is 750 mg/kg.

With `CCN1CCCC1CNC(=O)c1cc(NS(=O)(=O)NC)c(Cl)cc1OC` (stereo unspecified), the figures for the ED50 in the data set with Mus musculus and in the data set on Canis familiaris were more than 50 mg/kg and more than 1 mg/kg, respectively. Moreover, the LD50 in data set [1] is more than 1000 mg/kg.

`CCN1CCCC1CNC(=O)c1cc(NS(=O)(=O)NC)ccc1OC` (stereo unspecified): the ED50 in the data set with Mus musculus was more than 50 mg/kg; in the data set on Canis familiaris, more than 1 mg/kg. This compound showed an LD50 in data set [1] of more than 1000 mg/kg.

`CCN1CCCC1CNC(=O)c1cc(NS(N)(=O)=O)ccc1OC` (stereo unspecified): the ED50 is more than 50 mg/kg in the data set on Mus musculus and 10 mg/kg in the data set with Canis familiaris. Moreover, the 50% lethal dose (LD50) in data set [1] is more than 1000 mg/kg.

As for `CCN1CCCC1CNC(=O)c1cc(NS(=O)(=O)N(C)C)ccc1OC` (stereo unspecified), the results for the ED50 with Mus musculus and in the data set on Canis familiaris were more than 50 mg/kg and 1 mg/kg, respectively. Further, the 50% lethal dose (LD50) in data set [1] was 750 mg/kg.

Consider `CCN1CCCC1CNC(=O)c1cc(N(C)S(C)(=O)=O)ccc1OC` (stereo unspecified), for which the ED50 in the data set on Mus musculus is 22.9 mg/kg; in the data set with Canis familiaris, 0.17 mg/kg. This compound displayed an LD50 in data set [1] of more than 1000 mg/kg.

Regarding `CCN1CCCC1CNC(=O)c1cc(N(C)S(N)(=O)=O)c(C)cc1OC` (stereo unspecified), the ED50 was more than 50 mg/kg in the data set on Mus musculus and 1 mg/kg with Canis familiaris. The compound also gave an LD50 in data set [1] of more than 1000 mg/kg.

`CCN1CCCC1CNC(=O)c1cc(NS(C)(=O)=O)c(Cl)cc1OC` (stereo unspecified): the ED50 in the data set on Mus musculus came out at 9.1 mg/kg; in the data set with Canis familiaris, 0.1 mg/kg. Further, in data set [1], the LD50 is more than 1000 mg/kg.

Consider `CCN1CCCC1CNC(=O)c1cc(NS(N)(=O)=O)c(C)cc1OC` (stereo unspecified), for which the values for the ED50 with Mus musculus and in the data set with Canis familiaris were more than 50 mg/kg and more than 1 mg/kg, respectively. Moreover, in data set [1], the LD50 is more than 1000 mg/kg.

In the case of `CCN1CCCC1CNC(=O)c1cc(N(C)S(=O)(=O)N(C)C)ccc1OC` (stereo unspecified), the values for the ED50 in the data set with Mus musculus and with Canis familiaris were 36.2 mg/kg and 1 mg/kg, respectively. Besides, the LD50 in data set [1] is 750 mg/kg.

Turning to `CCN1CCCC1CNC(=O)c1cc(NS(=O)(=O)N(C)C)c(Cl)cc1OC` (stereo unspecified), the ED50 with Mus musculus was 8.3 mg/kg; in the data set with Canis familiaris, 0.05 mg/kg. The compound also gave an LD50 in data set [1] of more than 1000 mg/kg.

Regarding `CCN1CCCC1CNC(=O)c1cc(N(C)S(N)(=O)=O)c(Cl)cc1OC` (stereo unspecified), the ED50 in the data set with Mus musculus was more than 50 mg/kg; in the data set on Canis familiaris, 1 mg/kg. The LD50 in data set [1] is more than 1000 mg/kg.

For `CCN1CCCC1CNC(=O)c1cc(NS(=O)(=O)N(C)C)c(C)cc1OC` (stereo unspecified), the results for the ED50 with Mus musculus and in the data set with Canis familiaris were 13.3 mg/kg and 0.05 mg/kg, respectively. Besides, the LD50 in data set [1] is more than 1000 mg/kg.

Regarding `CCN1CCCC1CNC(=O)c1cc(N(C)S(C)(=O)=O)c(C)cc1OC` (stereo unspecified), the ED50 with Mus musculus turned out to be 26.1 mg/kg; in the data set with Canis familiaris, 1 mg/kg. In data set [1], the 50% lethal dose (LD50) was more than 1000 mg/kg.

Regarding `CCN1CCCC1CNC(=O)c1cc(N(C)S(=O)(=O)N(C)C)c(C)cc1OC` (stereo unspecified), the ED50 in the data set with Mus musculus was more than 50 mg/kg; in the data set on Canis familiaris, 1 mg/kg. In data set [1], this compound had an LD50 of 750 mg/kg.

Consider `CCN1CCCC1CNC(=O)c1cc(N(C)S(=O)(=O)N(C)C)c(Cl)cc1OC` (stereo unspecified), for which the ED50 with Mus musculus is 31.8 mg/kg; with Canis familiaris, 0.1 mg/kg. This compound also yielded an LD50 in data set [1] of 750 mg/kg.

`CCN1CCCC1CNC(=O)c1cc(N(C)S(N)(=O)=O)ccc1OC` (stereo unspecified): the ED50 in the data set on Mus musculus was more than 50 mg/kg; in the data set on Canis familiaris, 1 mg/kg. Also, the 50% lethal dose (LD50) in data set [1] is more than 1000 mg/kg.

Regarding `CCN1CCCC1CNC(=O)c1cc(N(C)S(C)(=O)=O)c(Cl)cc1OC` (stereo unspecified), the ED50 in the data set with Mus musculus amounted to 7.7 mg/kg; in the data set with Canis familiaris it was 0.1 mg/kg. Moreover, in data set [1], the LD50 is more than 500 mg/kg.

As to `CCN1CCCC1CNC(=O)c1cc(NS(C)(=O)=O)ccc1OC` (stereo unspecified), the values for the ED50 with Mus musculus and with Canis familiaris were more than 50 mg/kg and 2 mg/kg, respectively. In data set [1], this compound displayed a median lethal dose (LD50) of more than 500 mg/kg.

In the case of `CCN1CCCC1CNC(=O)c1cc(NS(N)(=O)=O)c(Cl)cc1OC` (stereo unspecified), the figures for the ED50 in the data set on Mus musculus and in the data set on Canis familiaris were more than 50 mg/kg and 1 mg/kg, respectively. This compound returned an LD50 in data set [1] of more than 1000 mg/kg.

As to `CCN1CCCC1CNC(=O)c1cc(S(N)(=O)=O)ccc1OC` (stereo unspecified) [SULPIRIDE], the ED50 turned out to be 174 mg/kg in the data set with Mus musculus and 0.09 mg/kg with Canis familiaris. The LD50 in data set [1] is more than 3000 mg/kg.
